Peptide text beside a SMILES is read from it.
Tests used:
Mus musculus [1] = assay: Antinociceptive activity in mouse assessed as paw licking latency at 10 ug, icv by hot plate test; assay type: functional
Outline: (§1)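 Mice, single intracerebroventricular peptide injection; hot plate latencies recorded for rearing, paw licking and jumping. Control latencies (t0) taken after saline, test latencies (t1) after peptide. Expressed as %MPE = (t1 − t0)/(t2 − t0) × 100, with a cutoff time (t2) of 240 s.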

Mus musculus [2] = assay: Antinociceptive activity in mouse assessed as paw licking latency at 10 ug, icv in presence of endomorphin-2 by hot plate test; assay type: functional
Outline: (§2)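 Mouse hot plate test with intracerebroventricular co-injection of endomorphin-2 (3 ug/animal) plus antagonist: naloxone at 5 ug/animal, or analog at 10 ug/animal. Rearing, paw-licking and jumping latencies were measured against saline controls and converted to %MPE = (t1 − t0)/(t2 − t0) × 100, with a 240 s cutoff.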

Mu-type opioid receptor [3] = biological target: T1, Mu-type opioid receptor (Rattus norvegicus, UniProt P33535); assay: Displacement of [3H]DAMGO from mu opioid receptor in rat brain membranes; assay type: cell membranes
T1 sequence (P33535 whole entry): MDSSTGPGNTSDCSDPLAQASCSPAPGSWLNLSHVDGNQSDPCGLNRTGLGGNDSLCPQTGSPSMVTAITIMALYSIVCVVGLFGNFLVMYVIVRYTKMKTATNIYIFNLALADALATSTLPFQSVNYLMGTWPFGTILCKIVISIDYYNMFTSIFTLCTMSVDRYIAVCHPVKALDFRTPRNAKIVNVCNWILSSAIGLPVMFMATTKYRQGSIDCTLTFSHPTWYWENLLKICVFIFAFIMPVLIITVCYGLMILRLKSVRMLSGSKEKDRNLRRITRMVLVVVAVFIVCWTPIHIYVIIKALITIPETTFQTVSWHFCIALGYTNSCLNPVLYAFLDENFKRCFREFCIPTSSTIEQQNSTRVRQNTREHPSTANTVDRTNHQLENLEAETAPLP

Mus musculus [4] = assay: Antinociceptive activity in mouse assessed as rearing latency at 10 ug, icv in presence of endomorphin-2 by hot plate test; assay type: functional; outline: as §2
Mus musculus [5] = assay: Antinociceptive activity in mouse assessed as rearing latency at 10 ug, icv by hot plate test; assay type: functional; outline: as §1
[6] = Selectivity for mu opioid receptor over delta opioid receptor in rat brain membranes; assay type: cell membranes
Mus musculus [7] = assay: Antinociceptive activity in mouse assessed as jumping latency at 10 ug, icv in presence of endomorphin-2 by hot plate test; assay type: functional; outline: as §2
[8] = biological target: Delta-type opioid receptor (Rattus norvegicus, UniProt P33533); assay: Displacement of [3H]naltrindole from delta opioid receptor in rat brain membranes; assay type: cell membranes
Delta-type opioid receptor (Rattus norvegicus, UniProt P33533), sequence (P33533 whole entry): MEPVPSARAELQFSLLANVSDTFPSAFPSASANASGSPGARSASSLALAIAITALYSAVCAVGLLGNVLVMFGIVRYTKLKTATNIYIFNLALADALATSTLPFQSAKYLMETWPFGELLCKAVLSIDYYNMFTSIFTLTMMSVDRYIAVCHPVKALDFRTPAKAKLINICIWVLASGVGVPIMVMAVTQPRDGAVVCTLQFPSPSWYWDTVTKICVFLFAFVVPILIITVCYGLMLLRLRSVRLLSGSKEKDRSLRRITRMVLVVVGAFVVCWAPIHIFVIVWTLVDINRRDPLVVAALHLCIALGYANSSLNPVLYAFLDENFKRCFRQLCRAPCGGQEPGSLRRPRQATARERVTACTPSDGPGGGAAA

[9] = biological target: Delta-type opioid receptor (Homo sapiens, UniProt P41143); assay: Antagonist activity at delta opioid receptor expressed in CHO cells assessed as release of intracellular calcium ions by aequorin luminescence-based calcium assay; assay type: functional, cell-based
Delta-type opioid receptor (Homo sapiens, UniProt P41143), sequence (P41143 whole entry): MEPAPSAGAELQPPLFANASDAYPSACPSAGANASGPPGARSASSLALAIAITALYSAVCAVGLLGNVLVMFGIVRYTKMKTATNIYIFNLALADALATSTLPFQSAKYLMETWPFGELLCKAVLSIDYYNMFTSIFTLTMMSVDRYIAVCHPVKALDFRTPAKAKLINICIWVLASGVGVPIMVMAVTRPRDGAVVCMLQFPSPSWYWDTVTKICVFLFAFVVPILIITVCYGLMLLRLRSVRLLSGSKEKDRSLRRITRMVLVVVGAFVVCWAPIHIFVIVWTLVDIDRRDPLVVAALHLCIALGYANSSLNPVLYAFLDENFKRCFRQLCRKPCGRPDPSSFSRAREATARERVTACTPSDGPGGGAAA

Mu-type opioid receptor [10] = biological target: T1, Mu-type opioid receptor; assay: Displacement of [3H]naloxone from mu opioid receptor in rat brain membranes; assay type: cell membranes
Mus musculus [11] = assay: Antinociceptive activity in mouse assessed as jumping latency at 10 ug, icv by hot plate test; assay type: functional; outline: as §1
Mus musculus [12] = assay: Antinociceptive activity in mouse assessed as rearing latency at 5 ug, icv in presence of endomorphin-2 by hot plate test; assay type: functional; outline: as §2
Mus musculus [13] = assay: Antinociceptive activity in mouse assessed as paw licking latency at 5 ug, icv in presence of endomorphin-2 by hot plate test; assay type: functional; outline: as §2
Mus musculus [14] = assay: Antinociceptive activity in mouse assessed as jumping latency at 5 ug, icv in presence of endomorphin-2 by hot plate test; assay type: functional; outline: as §2

Compound | MPE (Mus musculus [1]) | MPE (Mus musculus [2]) | IC50 (Mu-type opioid receptor [3]) | MPE (Mus musculus [4]) | MPE (Mus musculus [5]) | IC50 [6] | MPE (Mus musculus [7]) | IC50 [8] | EC50 [9] | IC50 (Mu-type opioid receptor [10]) | MPE (Mus musculus [11]) | MPE (Mus musculus [12]) | MPE (Mus musculus [13]) | MPE (Mus musculus [14])
Cc1cc(O)cc(C)c1C[C@H](N)C(=O)N1CCC[C@H]1C(=O)N[C@@H](Cc1ccccc1)C(=O)N[C@H](Cc1ccc2ccccc2c1)C(N)=O (HELM PEPTIDE1{[Cc1cc(O)cc(C)c1C[C@H](N)C(=O)[*:2]].P.F.[O=C([C@@H](Cc1ccc2ccccc2c1)N[*:1])[*:2]].[am]}$$$$V2.0) | 0.09% | 0.26% | 1.52 nM | 0.13% | 0.18% | 5.09 nM | 2.26% |  |  |  |  |  |  | 
CN(CC(=O)N[C@@H](Cc1ccccc1)C(=O)N[C@H](Cc1ccc2ccccc2c1)C(N)=O)C(=O)[C@@H](N)Cc1ccc(O)cc1 |  |  | 1560 nM |  |  | > 6.41 nM |  | > 10000 nM | > 1000 nM |  |  |  |  | 
NC(=O)[C@@H](Cc1ccc2ccccc2c1)NC(=O)[C@H](Cc1ccccc1)NC(=O)[C@@H]1CCCN1C(=O)[C@@H](N)Cc1ccc(O)cc1 (HELM PEPTIDE1{Y.P.F.[O=C([C@@H](Cc1ccc2ccccc2c1)N[*:1])[*:2]].[am]}$$$$V2.0) |  | 2.94% |  | 5.26% |  |  | 17.9% |  |  | 19.5 nM |  |  |  | 
Cc1cc(O)cc(C)c1C[C@H](N)C(=O)N(C)CC(=O)N[C@@H](Cc1ccccc1)C(=O)N[C@H](Cc1ccc2ccccc2c1)C(N)=O (HELM PEPTIDE1{[Cc1cc(O)cc(C)c1C[C@H](N)C(=O)[*:2]].[Sar].F.[O=C([C@@H](Cc1ccc2ccccc2c1)N[*:1])[*:2]].[am]}$$$$V2.0) | 0.04% | 1.89% | 0.01 nM | 3.63% | 0.09% | > 10000 nM | 11.5% | > 10000 nM | > 1000 nM |  | 1.42% |  |  | 
C=CCN1CC[C@]23c4c5ccc(O)c4O[C@H]2C(=O)CC[C@@]3(O)[C@H]1C5 [NALOXONE] |  |  |  |  |  |  |  |  |  |  |  | 0.22% | 0.34% | 2.19%

Source: ChEMBL document CHEMBL1141475 (Bioorg Med Chem Lett, 2008)
